≈ marks a conversion by molar mass, not a printed value.
Legend:
Type in all cases: functional, cell-based
KB [1] = assay: Cytotoxicity against human KB cells after 3 days by SRB assay; settings: 72 h
Summary of the method: (§1)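 Freshly trypsinized cells seeded at 1500–7500 per well, compound added from DMSO-diluted stock. After 3 days attached cells were fixed with cold 50% TCA, stained with 0.4% SRB, bound dye solubilized and read at 562 nm.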

KB [2] = assay: Cytotoxicity against human vincristine-resistant KB cells overexpressing p-glycoprotein after 3 days by SRB assay; settings: 72 h; summary of the method: as §1
A549 = assay: Cytotoxicity against human A549 cells after 3 days by SRB assay; settings: A549, 72 h; summary of the method: as §1
DU-145 = assay: Cytotoxicity against human DU145 cells after 3 days by SRB assay; settings: DU-145, 72 h; summary of the method: as §1

Compound | IC50 (KB [1]) [µg/mL] | IC50 (KB [2]) [µg/mL] | IC50 (A549) [µg/mL] | IC50 (DU-145) [µg/mL]
C=C(C)CCC(C[C@@]12C[C@H]3[C@@H](C=C(C)C)[C@@](C(=O)c4ccc(O)c(O)c4)(C1=O)C(=O)[C@@](CC=C(C)C)(C2=O)C3(C)C)C(=C)C (some centres undefined) | 5.7 (≈ 9.49 µM) | 5.6 (≈ 9.32 µM) | 4.2 (≈ 6.99 µM) | 4.1 (≈ 6.82 µM)
C=C(C)CCC(C[C@]12C[C@@H]3[C@H](C=C(C)C)[C@](C(=O)c4ccc(O)c(O)c4)(C1=O)C(=O)[C@](CC=C(C)C)(C2=O)C3(C)C)C(=C)C (some centres undefined) | 4.4 (≈ 7.32 µM) | 5.3 (≈ 8.82 µM) | 4.2 (≈ 6.99 µM) | 4.2 (≈ 6.99 µM)
C=C(C)CC[C@H]1C[C@@]23C[C@@H](CC=C(C)C)C(C)(C)[C@@](CC=C(C)C)(C(=O)C(C(=O)c4ccc(O)c(O)c4)=C2OC1(C)C)C3=O | 4.9 (≈ 8.13 µM) | 5.2 (≈ 8.63 µM) | 4.5 (≈ 7.47 µM) | 4.7 (≈ 7.8 µM)
CC(C)=CCC1=C2O[C@H](C(C)(C)O)C[C@@]23C[C@H](CC=C(C)C)C(C)(C)[C@@](C(=O)C(C)C)(C1=O)C3=O | > 5 | > 5 | > 5 | > 5
C=C(C)CC[C@@H]1C[C@]23C[C@H](CC=C(C)C)C(C)(C)[C@](CC=C(C)C)(C(=O)C(C(=O)c4ccc(O)c(O)c4)=C2OC1(C)C)C3=O [CYCLOXANTHOCHYMOL] | 5 (≈ 8.29 µM) | 4.9 (≈ 8.13 µM) | 4.5 (≈ 7.47 µM) | 3.7 (≈ 6.14 µM)
C=C(C)[C@@H]1C[C@]23C[C@H](CC=C(C)C)C(C)(C)[C@](CC=C(C)C)(C(=O)C(C(=O)c4ccc(O)c(O)c4)=C2O[C@H]1C=C(C)C)C3=O [GARCINIALIPTONE B] | 5.7 (≈ 9.49 µM) | 6.6 (≈ 11 µM) | 6.7 (≈ 11.2 µM) | 7.3 (≈ 12.2 µM)
C=C(C)CC[C@H](C[C@@H]1C[C@@]2(CC=C(C)C)C(=O)C3=C(O[C@H](C(C)(C)O)C3)[C@](C(=O)c3ccc(O)c(O)c3)(C2=O)C1(C)C)C(=C)C [GARCINIALIPTONE C] | 3.4 (≈ 5.49 µM) | 4.9 (≈ 7.92 µM) | 4.3 (≈ 6.95 µM) | 4.3 (≈ 6.95 µM)
C=C(C)CC[C@H](C[C@@H]1C[C@]2(CC=C(C)C)C(=O)[C@@](C(=O)c3ccc(O)c(O)c3)(C(=O)C(CC=C(C)C)=C2O)C1(C)C)C(=C)C [GARCINIALIPTONE D] | 3.9 (≈ 6.47 µM) | 4.6 (≈ 7.63 µM) | 4.4 (≈ 7.3 µM) | 3.3 (≈ 5.47 µM)
CC(C)=CC[C@@H]1C[C@]23C[C@H](CC=C(C)C)C(C)(C)[C@](CC=C(C)C)(C(=O)C(C(=O)c4ccc(O)c(O)c4)=C2OC1(C)C)C3=O [ISOXANTHOCHYMOL] | 4.5 (≈ 7.47 µM) | 5.2 (≈ 8.63 µM) | 4.4 (≈ 7.3 µM) | 4.2 (≈ 6.97 µM)
CC(=O)O[C@H]1C(=O)[C@@]2(C)[C@H]([C@H](OC(=O)c3ccccc3)[C@]3(O)C[C@H](OC(=O)[C@H](O)[C@@H](NC(=O)c4ccccc4)c4ccccc4)C(C)=C1C3(C)C)[C@]1(OC(C)=O)CO[C@@H]1C[C@@H]2O [PACLITAXEL] | 0.002 (≈ 0.00234 µM) | > 0.085 |  | 0.002 (≈ 0.00234 µM)
